{"data": "Published values from different studies", "organism": "Escherichia coli", "note": "Lines come from different studies, so protocols differ."}
{"SMILES": "CCCCCCCCCCCCCCCCCCCCc1cc(O)cc(O)c1", "assay": "microbial growth", "measurement": "IC50", "result": "> 200 µM"}
{"SMILES": "Oc1cccc2cccnc12", "assay": "microbial growth, broth dilution", "system": "ATCC25922", "measurement": "IC50", "result": "49.5 µg/mL"}
{"SMILES": "COC(=O)c1cc(-c2cccc(NC(=S)Nc3ccc(C)cc3)c2)on1", "assay": "microbial growth, broth dilution", "system": "ATCC25922", "measurement": "MIC", "result": "> 64 µg/mL"}
{"SMILES": "O=C(O)c1cn(C2CC2)c2cc(N3CCNCC3)c(F)cc2c1=O", "assay": "microbial killing", "measurement": "MBC", "result": "19 µM"}
{"SMILES": "COc1c(N2C[C@@H]3CCCN[C@@H]3C2)c(F)cc2c(=O)c(C(=O)O)cn(C3CC3)c12", "assay": "microbial growth", "measurement": "MIC90", "result": "0.06 µg/mL"}
{"SMILES": "C[C@H]1NCc2cc(-c3ccc4c(=O)c(C(=O)O)cn(C5CC5)c4c3OC(F)F)ccc21", "assay": "microbial growth, broth dilution", "measurement": "MIC90", "result": "0.25 µg/mL"}
{"SMILES": "COC(=O)c1cc(-c2cccc(NC(=S)Nc3ccc(F)cc3F)c2)on1", "assay": "microbial growth, broth dilution", "system": "ATCC25922", "measurement": "MIC", "result": "> 64 µg/mL"}
{"SMILES": "C[n+]1c(/C=C/c2ccc(O)cc2)cc(/C=C2\\Sc3ccccc3N2CCCN2CCCC2)c2ccccc21.[I-]", "assay": "microbial growth, broth dilution", "system": "ATCCBAA2469", "measurement": "MIC", "result": "16 µg/mL"}
{"SMILES": "CC(C)CCCCCCCCCCCCc1cc(O)cc(O)c1", "assay": "microbial growth", "measurement": "IC50", "result": "78.1 µM"}
{"SMILES": "COC(=O)c1cc(-c2cccc(NC(=O)Nc3ccc(F)c(F)c3)c2)on1", "assay": "microbial growth, broth dilution", "system": "ATCC25922", "measurement": "MIC", "result": "> 64 µg/mL"}
{"SMILES": "CC(C)CCCCCCCCCCCCCCCc1cc(O)cc(O)c1", "assay": "microbial growth", "measurement": "IC50", "result": "70.2 µM"}
{"SMILES": "COC(=O)c1cc(-c2cccc(NC(=O)Nc3cc(Cl)ccc3Cl)c2)on1", "assay": "microbial growth, broth dilution", "system": "ATCC25922", "measurement": "MIC", "result": "> 64 µg/mL"}
{"SMILES": "CC1(C)S[C@@H]2[C@H](NC(=O)[C@H](N)c3ccccc3)C(=O)N2[C@H]1C(=O)O", "assay": "microbial growth, well diffusion", "system": "ATCC35218", "conditions": "60000 µg/mL", "measurement": "inhibition zone", "result": "15 mm"}
